Tests used:
Bone [1] = assay: Biodistribution in BALB/c mouse bone at 7.4 MBq, iv after 120 mins by gamma counting; type: ADME, organism-based, Bone element; details: in vivo, 2 h
In short: (§1)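 Tracer given intravenously to BALB/c mice; animals sampled at 10, 30, 60 and 120 min after injection. Organ radioactivity expressed as percentage of injected dose per gram of tissue (% ID/g), n = 12.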

[2] = Drug uptake in Sprague-Dawley rat myocardium at 37 MBq, iv up to 1 hr by micro PET analysis; type: ADME, organism-based; details: in vivo
In short: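 Rats received the tracer intravenously and were imaged by micro-PET in coronal view at 0.5 h and 1.0 h after injection.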

Nucleic Acid [3] = assay: Ratio of drug level in BALB/c mouse heart to blood at 7.4 MBq, iv after 10 mins by gamma counter; type: ADME, organism-based; details: other tissue
In short: (§2)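 Normal BALB/c mice were given the 18F tracer by i.v. injection. Tissues were sampled at 10, 30, 60 and 120 min. Activity is expressed as % injected dose per gram of tissue (n = 12), and organ ratios were taken from these values.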

[4] = Octanol-NaCl aqueous solution partition coefficient, log P of the compound after 20 mins by gamma counting; type: physicochemical
Pancreas [5] = assay: Biodistribution in BALB/c mouse pancreas at 7.4 MBq, iv after 120 mins by gamma counting; type: ADME, organism-based; details: in vivo, 2 h; in short: as §1
Intestine [6] = assay: Biodistribution in BALB/c mouse intestine at 7.4 MBq, iv after 60 mins by gamma counting; type: ADME, organism-based; details: in vivo, 1 h; in short: as §1
Spleen [7] = assay: Biodistribution in BALB/c mouse spleen at 7.4 MBq, iv after 30 mins by gamma counting; type: ADME, organism-based; details: in vivo, 0.5 h; in short: as §1
Nucleic Acid [8] = assay: Ratio of drug level in BALB/c mouse heart to liver at 7.4 MBq, iv after 30 mins by gamma counter; type: ADME, organism-based; details: in vivo, 0.5 h; in short: as §2
Pancreas [9] = assay: Biodistribution in BALB/c mouse pancreas at 7.4 MBq, iv after 60 mins by gamma counting; type: ADME, organism-based; details: in vivo, 1 h; in short: as §1
H9c2 [10] = assay: Cellular uptake in rat H9c2 cells after 0.5 hrs by gamma counting; type: ADME, cell-based; details: h9c2, 0.5 h
In short: (§3)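 Radiotracer incubated with H9c2 cells at 37 °C for 0.5, 1 or 2 h. Uptake expressed as percentage of applied radioactivity; means ± SD of three measurements.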

Kidney = assay: Biodistribution in BALB/c mouse kidney at 7.4 MBq, iv after 30 mins by gamma counting; type: ADME, organism-based; details: in vivo, 0.5 h; in short: as §1
Intestine [11] = assay: Biodistribution in BALB/c mouse intestine at 7.4 MBq, iv after 30 mins by gamma counting; type: ADME, organism-based; details: in vivo, 0.5 h; in short: as §1
Intestine [12] = assay: Biodistribution in BALB/c mouse intestine at 7.4 MBq, iv after 120 mins by gamma counting; type: ADME, organism-based; details: in vivo, 2 h; in short: as §1
Liver [13] = assay: Biodistribution in BALB/c mouse liver at 7.4 MBq, iv after 120 mins by gamma counting; type: ADME, organism-based; details: in vivo, 2 h; in short: as §1
Heart [14] = assay: Biodistribution in BALB/c mouse heart at 7.4 MBq, iv after 30 mins by gamma counting; type: ADME, organism-based; details: in vivo, 0.5 h; in short: as §1
Heart [15] = assay: Biodistribution in BALB/c mouse heart at 7.4 MBq, iv after 60 mins by gamma counting; type: ADME, organism-based; details: in vivo, 1 h; in short: as §1
H9c2 [16] = assay: Cellular uptake in rat H9c2 cells after 2 hrs by gamma counting; type: ADME, cell-based; details: h9c2, 2 h; in short: as §3
Liver [17] = assay: Biodistribution in BALB/c mouse liver at 7.4 MBq, iv after 10 mins by gamma counting; type: ADME, organism-based; details: in vivo; in short: as §1
Nucleic Acid [18] = assay: Ratio of drug level in BALB/c mouse heart to lung at 7.4 MBq, iv after 10 mins by gamma counter; type: ADME, organism-based; details: in vivo; in short: as §2
Heart [19] = assay: Biodistribution in BALB/c mouse heart at 7.4 MBq, iv after 120 mins by gamma counting; type: ADME, organism-based; details: in vivo, 2 h; in short: as §1
Muscle tissue [20] = assay: Biodistribution in BALB/c mouse normal muscle at 7.4 MBq, iv after 30 mins by gamma counting; type: ADME, organism-based; details: in vivo, 0.5 h; in short: as §1
Bone [21] = assay: Biodistribution in BALB/c mouse bone at 7.4 MBq, iv after 60 mins by gamma counting; type: ADME, organism-based, Bone element; details: in vivo, 1 h; in short: as §1
H9c2 [22] = assay: Cellular uptake in rat H9c2 cells after 0.5 to 2 hrs by gamma counting in presence of CCCP; type: ADME, cell-based
In short: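 H9c2 cells incubated with radiotracer at 37 °C for 0.5, 1 or 2 h in the presence of 0.5 µM protonophore CCCP, which abolishes mitochondrial membrane potential. Uptake expressed as percentage of applied radioactivity; means ± SD of three measurements.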

Lung = assay: Biodistribution in BALB/c mouse lung at 7.4 MBq, iv after 30 mins by gamma counting; type: ADME, organism-based; details: in vivo, 0.5 h; in short: as §1
Muscle tissue [23] = assay: Biodistribution in BALB/c mouse normal muscle at 7.4 MBq, iv after 10 mins by gamma counting; type: ADME, organism-based; details: in vivo; in short: as §1
Muscle tissue [24] = assay: Biodistribution in BALB/c mouse normal muscle at 7.4 MBq, iv after 60 mins by gamma counting; type: ADME, organism-based; details: in vivo, 1 h; in short: as §1
Spleen [25] = assay: Biodistribution in BALB/c mouse spleen at 7.4 MBq, iv after 60 mins by gamma counting; type: ADME, organism-based; details: in vivo, 1 h; in short: as §1
Nucleic Acid [26] = assay: Ratio of drug level in BALB/c mouse heart to liver at 7.4 MBq, iv after 120 mins by gamma counter; type: ADME, organism-based; details: in vivo, 2 h; in short: as §2
Bone [27] = assay: Biodistribution in BALB/c mouse bone at 7.4 MBq, iv after 10 mins by gamma counting; type: ADME, organism-based, Bone element; details: in vivo; in short: as §1
Liver [28] = assay: Biodistribution in BALB/c mouse liver at 7.4 MBq, iv after 60 mins by gamma counting; type: ADME, organism-based; details: in vivo, 1 h; in short: as §1
Stomach = assay: Biodistribution in BALB/c mouse stomach at 7.4 MBq, iv after 30 mins by gamma counting; type: ADME, organism-based; details: in vivo, 0.5 h; in short: as §1

- Drug uptake (Bone [1]): 2.28 % ID/g
- Drug uptake [2]: Active
- Ratio (Nucleic Acid [3]): > 55
- logP at 20 min [4]: 0.89
- Drug uptake (Pancreas [5]): 5.44 % ID/g
- Drug uptake (Intestine [6]): 4.67 % ID/g
- Drug uptake (Spleen [7]): 2.81 % ID/g
- Ratio (Nucleic Acid [8]): 8.05
- Drug uptake (Pancreas [9]): 7.35 % ID/g
- Drug uptake (H9c2 [10]): 0.47%
- Drug uptake (Kidney): 23.67 % ID/g
- Drug uptake (Intestine [11]): 8.52 % ID/g
- Drug uptake (Intestine [12]): 2.66 % ID/g
- Drug uptake (Liver [13]): 1.33 % ID/g
- Drug uptake (Heart [14]): 19.33 % ID/g
- Drug uptake (Heart [15]): 19.96 % ID/g
- Drug uptake (H9c2 [16]): 0.68%
- Drug uptake (Liver [17]): 3.57 % ID/g
- Ratio (Nucleic Acid [18]): 4.58
- Drug uptake (Heart [19]): 24.27 % ID/g
- Drug uptake (Muscle tissue [20]): 5.27 % ID/g
- Drug uptake (Bone [21]): 2.44 % ID/g
- Drug uptake (H9c2 [22]): Not Active
- Drug uptake (Lung): 5.18 % ID/g
- Drug uptake (Muscle tissue [23]): 6.46 % ID/g
- Drug uptake (Muscle tissue [24]): 4.42 % ID/g
- Drug uptake (Spleen [25]): 1.95 % ID/g
- Ratio (Nucleic Acid [26]): 19.16
- Drug uptake (Bone [27]): 3.37 % ID/g
- Drug uptake (Liver [28]): 2.03 % ID/g
- Drug uptake (Stomach): 3.98 % ID/g
Structure (SMILES): [18F]CCOCC[P+](c1ccccc1)(c1ccccc1)c1ccccc1
